Data published in PubChem BioAssay.
The source made the active and inactive calls.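 The calls were made as follows, unless noted: active = GFP response above 150% of the DMSO level; inconclusive = fewer than 70 events counted for a yeast strain; inactive = the rest.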

Key:
[1] = RPL19A-GFP modulators, yeast TOR pathway, confirmation, cell-based, S. cerevisiae, flow cytometry, cherry picks, mother/daughter gates (AID 2270;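 active = GFP response below 50% of the DMSO control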); details: S. cerevisiae RPL19A-GFP strain, 3 h, at 10 µM, stronger effect = lower value, 100 = same GFP as DMSO wells
[2] = LAP4-GFP expression modulators in yeast, confirmation, cell-based, cherry picks, flow cytometry, mother/daughter gates (AID 2271;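 active = GFP response above 150% of the DMSO control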;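 also: ratio of sample to DMSO plate mean so 100% equals DMSO level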); details: S. cerevisiae LAP4-GFP strain, 3 h, at 10 µM, stronger effect = higher value, 100 means same as DMSO control
How it was run: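 Measured by: GFP by flow cytometry. Test system: GFP-fusion yeast strain. Input: yeast cells seeded at OD600 of 0.2. Timing: 30 °C, 3 h compound incubation, rotating. Buffer or medium: synthetic complete medium for yeast. Benchmarks: DMSO-only negative wells, rapamycin 400 ng/mL positive wells. Compound: 10 µM single dose.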

[3] = modulators of MEP2-GFP levels in yeast, confirmation, S. cerevisiae, flow cytometry GFP, cherry picks (AID 2272;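 active = GFP response above 150% of the DMSO control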;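 also: ratio of well signal to plate DMSO mean so 100% equals DMSO level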); details: S. cerevisiae MEP2-GFP strain, 3 h, at 10 µM, stronger effect = higher value
[4] = AGP1-GFP expression modulators, hit retest, confirmation, cell-based, flow cytometry, S. cerevisiae, cherry picks (AID 2273);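 also: median GFP channel fluorescence over the whole cell population gate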; details: S. cerevisiae AGP1-GFP strain, 3 h, at 10 µM
[5] = modulators of CIT2-GFP expression in yeast, confirmation, S. cerevisiae, GFP fusion, cherry picks, mother/daughter gates (AID 2274); details: S. cerevisiae CIT2-GFP strain, flow cytometry, 3 h, at 10 µM, stronger effect = higher value
[6] = measured here: daughter cell gate
[7] = measured here: mother cell gate
[8] = measured here: daughter cell gate response
[9] = measured here: mother cell gate response

| SMILES | GFP response vs DMSO [1] | GFP response vs DMSO [1, 6] [%] | GFP response vs DMSO [1, 7] [%] | GFP response relative to DMSO [2] | GFP response relative to DMSO [2, 8] [%] | GFP response relative to DMSO [2, 9] [%] | GFP response vs DMSO [3] | GFP response, % of DMSO [4] | GFP response, % of DMSO [5] | GFP response, % of DMSO [5, 6] [%] | GFP response, % of DMSO [5, 7] [%] |
| --- | --- | --- | --- | --- | --- | --- | --- | --- | --- | --- | --- |
| CCOC(=O)C1CCCN(C(=O)c2ccc(-c3ccc([N+](=O)[O-])cc3)o2)C1 (configuration not stated) | 99.8% (inactive) | 100 | 98.4 | 101% (inactive) | 101 | 101 | 103% (inactive) | 99.3% (inactive) | 100% (inactive) | 97.6 | 102 |
| CCOC(=O)c1cc2c(=O)n3ccccc3nc2n(CCOC)c1=NC(=O)C(C)(C)C | 99.4% (inactive) | 99.1 | 97.3 | 94.4% (inactive) | 92.6 | 94.1 | 99% (inactive) | 103% (inactive) | 94.4% (inactive) | 93.8 | 93.2 |
| CC(=O)Oc1ccc(/C=c2\sc3ncnn3c2=O)cc1 | 100% (inactive) | 102 | 97.8 | 123% (inactive) | 122 | 125 | 101% (inactive) | 98.8% (inactive) | 100% (inactive) | 103 | 96 |
| CC(=O)Nc1cccc(Oc2ccc(-c3noc(C)n3)cc2)c1 | 95.8% (inactive) | 93.4 | 96.3 | 101% (inactive) | 99.1 | 102 | 107% (inactive) | 93.6% (inactive) | 97.3% (inactive) | 95.6 | 96.8 |
| Cc1ccc(C(C[N+](=O)[O-])n2nc(C)cc2C)cc1 (configuration not stated) | 97% (inactive) | 101 | 93.6 | 120% (inactive) | 120 | 125 | 103% (inactive) | 102% (inactive) | 90.9% (inactive) | 95.2 | 87.8 |
| CCOC(=O)C1CCCN(c2nc3c(C)cccn3c(=O)c2/C=C(\C#N)C(=O)NCc2ccco2)C1 (configuration not stated) | 102% (inactive) | 101 | 101 | 101% (inactive) | 102 | 99.5 | 114% (inactive) | 95.2% (inactive) | 104% (inactive) | 104 | 100 |
| CS(=O)(=O)N1N=C(c2ccco2)CC1c1ccc(Cl)cc1 (configuration not stated) | 101% (inactive) | 102 | 101 | 96.5% (inactive) | 97.9 | 94.6 | 104% (inactive) | 101% (inactive) | 101% (inactive) | 100 | 100 |
| CCCc1nnc(NC(=O)c2nc(S(=O)(=O)Cc3ccc(C)cc3)ncc2Cl)s1 | 98.9% (inactive) | 97.6 | 94 | 106% (inactive) | 102 | 104 | 103% (inactive) | 103% (inactive) | 112% (inactive) | 106 | 108 |
| COC(=O)Cn1nc(-c2ccccc2)c2cc(Cl)ccc21 | 101% (inactive) | 100 | 101 | 104% (inactive) | 104 | 104 | 109% (inactive) | 102% (inactive) | 114% (inactive) | 116 | 112 |
| COc1ccc(NC(=O)/C(C#N)=C/c2ncc([N+](=O)[O-])n2C)c(OC)c1 | 97.2% (inactive) | 95.1 | 99.8 | 151% (active) | 138 | 162 | 169% (inactive) | 99.5% (inactive) | 134% (inactive) | 132 | 136 |
| Cc1cccc2nc(-c3cccnc3)c(NCCC(C)C)n12 | 98.8% (inactive) | 99.8 | 99.6 | 89% (inactive) | 89.5 | 92.1 | 107% (inactive) | 98.5% (inactive) | 96.5% (inactive) | 99.7 | 94.4 |
| O=C(N/N=C\c1ccc(F)cc1)c1cc(OCC(F)(F)F)ccc1OCC(F)(F)F | 99.1% (inactive) | 99.3 | 99.2 | 100% (inactive) | 95 | 99.5 | 102% (inactive) | 105% (inactive) | 105% (inactive) | 106 | 103 |
| COc1ccccc1C1CCN(Cc2c(C)[nH]c3ccccc23)CC1 | 103% (inactive) | 102 | 104 | 97% (inactive) | 95.9 | 96.2 | 99% (inactive) | 102% (inactive) | 98.8% (inactive) | 97.4 | 98.1 |
| O=C1C2C3C=CC(CO)(O3)C2C(=O)N1c1ccccc1-c1ccccc1 (configuration not stated) | 113% (inactive) | 117 | 110 | 135% (inactive) | 128 | 132 | 126% (inactive) | 109% (inactive) | 124% (inactive) | 132 | 113 |
| COc1ccc(CCNC2=C(Cl)C(=O)N(CCc3ccccc3)C2=O)cc1OC | 101% (inactive) | 102 | 102 | 103% (inactive) | 105 | 103 | 102% (inactive) | 97.4% (inactive) | 107% (inactive) | 99.7 | 103 |
| Clc1ccc(Nc2ncnc3ccc(Br)cc23)cc1 | 98.4% (inactive) | 89.5 | 99 | 122% (inactive) | 102 | 124 | 95.4% (inactive) | 86.2% (inactive) | 86.3% (inactive) | 83.5 | 84 |
| CC(C)(C)NC(=O)CN(C(=O)CCC(=O)Nc1nccs1)c1ccc(F)cc1 | 101% (inactive) | 100 | 101 | 98.2% (inactive) | 95.9 | 98.4 | 105% (inactive) | 101% (inactive) | 102% (inactive) | 99.2 | 101 |
| COc1ccc(/C=C2\Sc3ccc(C(=O)N4CCc5ccccc5C4)cc3N(C)C2=O)cc1 | 98.4% (inactive) | 97.4 | 99.5 | 99.2% (inactive) | 99.2 | 98.3 | 102% (inactive) | 102% (inactive) | 99.7% (inactive) | 99.1 | 98.5 |
| Cc1ccc(N2CCN(C(=O)c3ccccc3Br)CC2)c(C)c1 | 100% (inactive) | 97.6 | 101 | 95.4% (inactive) | 92.8 | 96.1 | 98.3% (inactive) | 92.1% (inactive) | 96.9% (inactive) | 97.2 | 96.1 |
| COc1ccc(C(=O)NC(=S)NNC(=O)c2cnccn2)cc1 | 99.3% (inactive) | 91.3 | 96 | 285% (active) | 176 | 262 | 114% (inactive) | 95.2% (inactive) | 104% (inactive) | 96.4 | 93.3 |
| Cc1cc(C)c(C(=O)COC(=O)c2ccc([N+](=O)[O-])o2)cc1C | 100% (inactive) | 102 | 98.2 | 102% (inactive) | 102 | 104 | 101% (inactive) | 105% (inactive) | 100% (inactive) | 101 | 97.1 |
| Cc1cc(C)n2nc(C(=O)NC(c3ccccc3)c3ccccc3)nc2n1 | 98.6% (inactive) | 99.9 | 98.2 | 98.6% (inactive) | 99.7 | 99.2 | 98.8% (inactive) | 104% (inactive) | 111% (inactive) | 110 | 112 |
| O=c1/c(=C/c2cccc3ccccc23)sc2ncnn12 | 112% (inactive) | 113 | 107 | 185% (active) | 177 | 180 | 116% (inactive) | 91.2% (inactive) | 112% (inactive) | 122 | 100 |
| O=C1C(=O)N(Cc2ccccc2)C(c2cccc(O)c2)/C1=C(\O)c1ccc2c(c1)OCCO2 (configuration not stated) | 100% (inactive) | 100 | 100 | 95% (inactive) | 95.6 | 98.3 | 100% (inactive) | 95.2% (inactive) | 108% (inactive) | 106 | 109 |
| Cc1cc(NC(=O)c2cccnc2Cl)ccc1NC(=O)c1cc2ccccc2o1 | 98% (inactive) | 97.1 | 94.5 | 103% (inactive) | 101 | 104 | 105% (inactive) | 98.8% (inactive) | 103% (inactive) | 97.4 | 103 |
| COCCCN1C(=O)C2C(C(=O)Nc3cc(C)cc(C)c3)C3C=CC2(O3)C1C(=O)NC1CCCCC1 (configuration not stated) | 100% (inactive) | 101 | 101 | 95% (inactive) | 100 | 98.3 | 102% (inactive) | 96.7% (inactive) | 112% (inactive) | 105 | 114 |
| CCn1c(=O)c(C(C)=O)c(O)c2ccccc21 | 104% (inactive) | 101 | 104 | 89.3% (inactive) | 87.7 | 91 | 96.8% (inactive) | 102% (inactive) | 97.3% (inactive) | 99.2 | 91.9 |
